Screens from PubChem.
An excerpt weighted towards active compounds, which were near 2.4% of everything screened.
S1P4 antag – human S1P4 receptor antagonism. inhibition, % at 4.98 µM. AID 1510. hit rate 0.26% among 220,000. S1P4-expressing cells, antagonist mode, reporter read-out; in the data active = inhibition above about 29%;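 note: 0% = wells stimulated with agonist and 100% = vehicle wells without agonist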
NPY-Y1 antag – antagonists of human neuropeptide Y receptor Y1; inhibition, % at 3.6 µM; hit rate 1% among 200,000; HEK293-CNG Y1 cells, membrane potential fluorescence; NPY at EC95, then isoproterenol; P25929;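 active = inhibition above the campaign mean inhibition of all tested compounds plus 3 SD, cut at about 20% in these data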;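 note: 0% = DMSO wells given NPY plus isoproterenol and 100% = isoproterenol alone without NPY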
Target sequence (P25929 whole entry, looked up): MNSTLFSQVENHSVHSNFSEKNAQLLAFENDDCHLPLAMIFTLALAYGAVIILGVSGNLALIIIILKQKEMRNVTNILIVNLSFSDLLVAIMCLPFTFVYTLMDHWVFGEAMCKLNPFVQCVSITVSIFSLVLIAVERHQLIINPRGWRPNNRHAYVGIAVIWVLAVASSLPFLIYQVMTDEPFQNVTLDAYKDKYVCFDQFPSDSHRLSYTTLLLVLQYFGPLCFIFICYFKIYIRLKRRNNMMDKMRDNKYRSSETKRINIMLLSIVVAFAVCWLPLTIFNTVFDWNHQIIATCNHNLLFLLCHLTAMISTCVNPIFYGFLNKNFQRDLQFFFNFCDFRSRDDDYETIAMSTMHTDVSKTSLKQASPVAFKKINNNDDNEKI
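Material: HEK293 Y1/CNG channel cell line; also added: NPY (25 nM), isoproterenol (1 µM), Ro 20-1724 (25 µM); doses: one concentration, 3.6 µM, in 0.4% DMSO; schedule: compound incubation 1 h at room temperature, readout 45 min post-stimulation; technique: membrane potential fluorescence; measure: fluorescence ratio normalized to % inhibition between controls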
NPY-Y2 antag – antagonists of human neuropeptide Y receptor Y2 | NPY-Y2 expressing cells, antagonist mode | hit rate 0.99% among 140,000 | P49146 | inhibition, % at 2.7 µM; in the data active = inhibition above about 17%;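 note: 0% = vehicle with agonist challenge and 100% = reference antagonist with challenge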
NPY1 pot ag – potentiates or activates human NPY-Y1 receptor | P25929 | NPY-Y1 expressing cells, potentiator/agonist activation | activation, % at 3.6 µM | hit rate 0.37% among 220,000; in the data active = activation above about 33%, passing the limit was not always enough;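 note: cells stimulated with NPY at EC10 then isoproterenol at EC100; 0% = low agonist plus stimulus and 100% = saturating agonist plus stimulus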
NPY-Y2 PAM-ag – potentiates or activates human NPY-Y2 receptor; cells expressing NPY-Y2, potentiator/agonist read-out; activation, % at 3.6 µM; hit rate 0.45% among 220,000; in the data active = activation above about 27%;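 note: cells stimulated with NPY near EC25 plus isoproterenol at EC100; 0% = vehicle plus submaximal agonist and 100% = vehicle plus saturating agonist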
S1P4 ag – human S1P4 receptor agonism | O95977 | S1P4-expressing cell line, agonist reporter assay | activation, % at 4.98 µM | hit rate 0.35% among 220,000; in the data active = activation above about 11%;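 note: 0% = DMSO vehicle and 100% = reference agonist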
S1P4 agonist cf – confirmation of human S1P4 receptor agonists. hit rate 7% among 740. activation, % at 4.98 µM. shares compounds with S1P4 ag. S1P4 agonist cell-based reporter assay; in the data active = activation above about 12%;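 note: 0% = vehicle and 100% = full reference agonist response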
S1P1 agonist – counter-screen for S1P4 agonists: agonists of human S1P1; shares compounds with S1P4 ag; S1P1 agonist cell-based assay, activation; activation, % at 4.98 µM; hit rate 4% among 740; AID 1563; in the data active = activation above about 21%;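 note: 0% = vehicle wells and 100% = reference agonist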
Starred values were filed as active, the others as inactive.

Screening CCCCOc1ccccc1C1C(C(=O)OC)=CN(CC)C=C1C(=O)OC returned S1P4 antag -2.9, NPY-Y1 antag 8.3, NPY-Y2 antag 6.6, NPY1 pot ag -19.6, NPY-Y2 PAM-ag -13.9, S1P4 ag 11.6*, S1P4 agonist cf 3.4 and S1P1 agonist 12.7.
Screening Cc1ccc2nc(C)cc(C(=O)OCC(=O)Nc3c(C)n(C)n(-c4ccccc4)c3=O)c2c1 returned S1P4 antag -7.9, NPY-Y1 antag 1.8, NPY1 pot ag 3.8, NPY-Y2 PAM-ag -4.3 and S1P4 ag 1.1.
`Cc1ccc(/C=C/C(=O)Nc2ccc(S(N)(=O)=O)cc2)o1` gave S1P4 antag -8.8, NPY-Y1 antag -5.0, NPY1 pot ag 6.5, NPY-Y2 PAM-ag 8.8 and S1P4 ag -1.2.
Screening CCC(C)(C(=O)NC1CCCC1)N(Cc1cccs1)C(=O)c1ccccn1 (configuration not stated) returned S1P4 antag 9.1, NPY-Y1 antag 16.0, NPY1 pot ag -18.3, NPY-Y2 PAM-ag -4.8 and S1P4 ag -0.7.
For CC(=O)NNC(=O)CCC(=O)Nc1ccccc1 the results were S1P4 antag 0.4, NPY-Y1 antag -1.2, NPY-Y2 antag 2.7, NPY1 pot ag -1.0, NPY-Y2 PAM-ag 0.4 and S1P4 ag 0.0.
CCOC(=O)N1CCC(N2Cc3cccc(C(=O)Nc4ccc(CC)cc4)c3C2=O)CC1 was read as S1P4 antag -9.4, NPY-Y1 antag -2.2, NPY-Y2 antag 2.5, NPY1 pot ag 3.8, NPY-Y2 PAM-ag -6.2, S1P4 ag 11.7*, S1P4 agonist cf -2.7 and S1P1 agonist -3.4.
`CCCc1nn(C)c(C(N)=O)c1[N+](=O)[O-]` gave S1P4 antag -14.8, NPY-Y1 antag -3.6, NPY1 pot ag 19.2, NPY-Y2 PAM-ag 12.7, S1P4 ag 11.9*, S1P4 agonist cf -1.0 and S1P1 agonist 3.4.
For CCOc1ccccc1OCCCCCc1c(C)n[nH]c1C the results were S1P4 antag 0.0, NPY-Y1 antag -8.3, NPY-Y2 antag 2.9, NPY1 pot ag 8.6, NPY-Y2 PAM-ag 20.3, S1P4 ag 11.3*, S1P4 agonist cf 11.4* and S1P1 agonist 3.4.
Cc1cc(C)nc(NC(=O)Cc2ccc([N+](=O)[O-])cc2)c1 was read as S1P4 antag -27.6, NPY-Y1 antag 5.5, NPY-Y2 antag 1.6, NPY1 pot ag 2.7, NPY-Y2 PAM-ag 6.8, S1P4 ag 29.7*, S1P4 agonist cf -2.6 and S1P1 agonist -1.2.
For Cc1ccc2nc(-c3ccc(NS(=O)(=O)c4ccccc4)cc3)sc2c1 the results were S1P4 antag 2.0, NPY-Y1 antag 0.0, NPY-Y2 antag 1.5, NPY1 pot ag -23.0, NPY-Y2 PAM-ag -1.3 and S1P4 ag -1.0.
O=c1c2[nH]c3ccc(F)cc3c2ncn1CC1CCCO1 (configuration not stated) was read as S1P4 antag 5.0, NPY1 pot ag 1.7, NPY-Y2 PAM-ag -18.9, S1P4 ag 37.5*, S1P4 agonist cf -2.2 and S1P1 agonist 0.7.
`Cc1cc(C)c2sc(NNC(=O)C3COc4ccccc4O3)nc2c1` (configuration not stated) gave S1P4 antag -4.5, NPY-Y1 antag 2.5, NPY-Y2 antag 4.3, NPY1 pot ag -23.5, NPY-Y2 PAM-ag -8.8, S1P4 ag 20.9*, S1P4 agonist cf -1.5 and S1P1 agonist 5.2.
For COc1ccc(-c2cnnn2-c2ccc(NC(=O)/C=C/c3ccc(OC)c(OC)c3)cc2)cc1 the results were S1P4 antag -2.7, NPY-Y1 antag -5.6, NPY-Y2 antag 1.4, NPY1 pot ag -12.7, NPY-Y2 PAM-ag 11.1 and S1P4 ag -0.5.
Screening O=C(CSc1nnc(CNC(=O)c2cccs2)o1)Nc1ccccc1 returned S1P4 antag -5.9, NPY-Y1 antag 7.3, NPY1 pot ag 4.5, NPY-Y2 PAM-ag -2.2, S1P4 ag 12.2*, S1P4 agonist cf 0.1 and S1P1 agonist -5.5.
Cc1ccc(OCCn2cc(/C=C3\C(=O)NN(c4ccccc4)C3=O)c3ccccc32)cc1 was read as S1P4 antag 4.7, NPY-Y1 antag 1.6, NPY-Y2 antag 2.8, NPY1 pot ag 15.7, NPY-Y2 PAM-ag 12.0, S1P4 ag 14.1*, S1P4 agonist cf -1.9 and S1P1 agonist -2.8.
